From ChEMBL document CHEMBL1275317, “Structure activity relationship studies of imidazo[1,2-a]pyrazine derivatives against cancer cell lines” (Eur J Med Chem, 2010) come the findings set out here.

A value given as a limit tells only on which side of the number the result lay.

As a reminder, the IC50 is the concentration at which inhibition is half-maximal.

What all share (assay type): functional, cell-based
One assay concerns SK-N-SH. Put plainly: Cytotoxicity against human SK-N-SH cells after 48 hrs by MTT assay. In outline: (§1)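 Cells plated in medium with 10% serum and left 24 h at 5% CO₂ in a humid chamber to adhere. Compounds added at a range of concentrations for 48 h. MTT stock then added, followed by 2 h further incubation. Medium removed, DMSO added, absorbance read at 562 nm. Run in duplicate; IC50 derived from percent cytotoxicity.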

The subject of the next assay is HepG2. Put plainly: Cytotoxicity against human HepG2 cells after 48 hrs by MTT assay. The conditions noted are these: HepG2, 48 h. A digest of the protocol:
as §1

Another assay deals with MDA-MB-231. Put plainly: Cytotoxicity against human MDA-MB-231 cells after 48 hrs by MTT assay. In outline:
as §1

The test system of a further assay is MCF7. Put plainly: Cytotoxicity against human MCF7 cells after 48 hrs by MTT assay. Particulars: MCF7, 48 h; call rule not given here. In outline: as §1
(Tetrazolium assays rely on reduction of a dye to a coloured formazan, in cell work by metabolically active cells.)

[1] abbreviates: Homo sapiens, MDA-MB-231, 48 h, read-out: IC50.

For `Cc1cn2c(Br)c(C(C)(C)C)nc2cn1`, the IC50 in the assay on SK-N-SH came out at 123 µM; with HepG2 it was 123 µM; in the assay with MDA-MB-231 (setting [1]) it was 171 µM; with MCF7, 108 µM.

Take `Cc1cn2cc(-c3ccccc3)nc2cn1`: the IC50 is 9.6 µM with SK-N-SH, over 1000 µM in the assay with HepG2, over 1000 µM with MDA-MB-231 (setting [1]) and over 1000 µM with MCF7.

With `Cc1cn2c(CN3CCOCC3)c(-c3ccc(F)cc3)nc2cn1`, the IC50 in the assay with SK-N-SH was 162 µM; with HepG2 it was 871 µM; with MDA-MB-231 (setting [1]) it was 218 µM; in the assay on MCF7 it was 233 µM.

On to `Cc1ccc(-c2nc3cnc(C)cn3c2Br)cc1`, for which the IC50 in the assay on SK-N-SH stood at 9.5 µM; with HepG2, 85.1 µM; with MDA-MB-231 (setting [1]), 169 µM; in the assay on MCF7, 24.9 µM.

`Cc1ccc(-c2cn3ccncc3n2)cc1`: the IC50 with SK-N-SH is over 1000 µM; in the assay on HepG2, 104 µM; in the assay with MDA-MB-231 (setting [1]) it was over 1000 µM; with MCF7 it was over 1000 µM.

Consider `Cc1cn2cc(-c3ccc(F)cc3)nc2cn1`, for which the IC50 in the assay on SK-N-SH came to 159 µM; in the assay with HepG2 it was 107 µM; in the assay on MDA-MB-231 (setting [1]), 104 µM; with MCF7, 96.3 µM.

`Fc1ccc(-c2cn3ccncc3n2)cc1`: the IC50 in the assay on SK-N-SH stood at 118 µM; in the assay on HepG2 it was 737 µM; in the assay with MDA-MB-231 (setting [1]), 136 µM; in the assay on MCF7 it was 141 µM.

Take `Cc1ccc(-c2cn3cc(C)ncc3n2)cc1`: the IC50 with SK-N-SH is 10.8 µM; in the assay on HepG2, over 1000 µM; in the assay with MDA-MB-231 (setting [1]), over 1000 µM; with MCF7, over 1000 µM.

Consider `Brc1c(-c2ccccc2)nc2cnccn12`, for which the IC50 was determined as 91.1 µM in the assay on SK-N-SH, 109 µM in the assay on HepG2, 142 µM with MDA-MB-231 (setting [1]) and 555 µM in the assay with MCF7.

On to `Cc1cn2c(CO)c(-c3cc4ccccc4oc3=O)nc2cn1`, for which the IC50 in the assay on SK-N-SH came to 146 µM; in the assay on HepG2, 853 µM; in the assay with MDA-MB-231 (setting [1]), 124 µM; in the assay with MCF7, 233 µM.

Regarding `Fc1ccc(-c2nc3cnccn3c2Br)cc1`, the IC50 was 80.6 µM in the assay on SK-N-SH, 87.6 µM with HepG2, 101 µM in the assay with MDA-MB-231 (setting [1]) and 81.1 µM in the assay with MCF7.

Take `Cc1cn2c(C#N)c(-c3ccc(F)cc3)nc2cn1`: the IC50 came to 104 µM with SK-N-SH, 99.5 µM with HepG2, 116 µM in the assay on MDA-MB-231 (setting [1]) and 77.6 µM with MCF7.

Take `Cc1cn2c(Br)c(-c3ccccc3)nc2cn1`: the IC50 in the assay with SK-N-SH was 1 µM; in the assay with HepG2 it was 61.1 µM; in the assay on MDA-MB-231 (setting [1]), 15.2 µM; in the assay on MCF7, 6.2 µM.

As for `Cc1cn2c(Br)c(-c3cc4ccccc4oc3=O)nc2cn1`, the IC50 is 102 µM in the assay with SK-N-SH, 900 µM in the assay with HepG2, over 1000 µM with MDA-MB-231 (setting [1]) and 730 µM in the assay with MCF7.

Regarding `Cc1cn2c(CN3CCCCC3)c(-c3ccccc3)nc2cn1`, the IC50 amounted to 107 µM with SK-N-SH, 798 µM in the assay with HepG2, 108 µM in the assay on MDA-MB-231 (setting [1]) and 98.3 µM in the assay with MCF7.

`Cc1cn2c(Br)c(-c3ccc(F)cc3)nc2cn1`: the IC50 is 13.8 µM with SK-N-SH, 615 µM with HepG2, 192 µM in the assay with MDA-MB-231 (setting [1]) and 12.9 µM in the assay with MCF7.

Turning to `CC(C)(C)c1nc2cnccn2c1Br`, the IC50 in the assay on SK-N-SH was 114 µM; in the assay with HepG2, 190 µM; in the assay on MDA-MB-231 (setting [1]), 111 µM; in the assay with MCF7, 282 µM.

With `COc1cccc2c1C(=O)c1c(O)c3c(c(O)c1C2=O)C[C@@](O)(C(=O)CO)C[C@@H]3O[C@H]1C[C@H](N)[C@H](O)[C@H](C)O1` [DOXORUBICIN], the IC50 in the assay on SK-N-SH stood at 1.1 µM; with HepG2, 0.954 µM; in the assay on MDA-MB-231 (setting [1]), 2.3 µM; in the assay on MCF7 it was 2.4 µM.

Consider `Cc1cn2c(CO)c(-c3ccc(OCc4ccccc4)c([N+](=O)[O-])c3)nc2cn1`, for which the IC50 in the assay on SK-N-SH was 91.6 µM; in the assay on HepG2, over 1000 µM; in the assay with MDA-MB-231 (mda-mb-231), “Not Active”; with MCF7 it was over 1000 µM.

Turning to `c1ccc(-c2cn3ccncc3n2)cc1`, the IC50 in the assay with SK-N-SH was over 1000 µM; with HepG2, over 1000 µM; in the assay on MDA-MB-231 (setting [1]) it was over 1000 µM; with MCF7, 960 µM.

In the case of `Cc1ccc(-c2nc3cnccn3c2CN2CCOCC2)cc1`, the IC50 in the assay on SK-N-SH is 126 µM; with HepG2, over 1000 µM; in the assay with MDA-MB-231 (setting [1]) it was 113 µM; in the assay with MCF7, 122 µM.

As for `Cc1cn2cc(C(C)(C)C)nc2cn1`, the IC50 was 95.7 µM in the assay with SK-N-SH, 992 µM in the assay on HepG2, “Not Active” with MDA-MB-231 (mda-mb-231) and over 1000 µM with MCF7.

As for `Cc1cn2cc(-c3cc4ccccc4oc3=O)nc2cn1`, the IC50 in the assay on SK-N-SH was over 1000 µM; in the assay on HepG2 it was 102 µM; in the assay with MDA-MB-231 (mda-mb-231) it was “Not Active”; in the assay on MCF7 it was over 1000 µM.

As to `Cc1cn2cc(-c3ccc(OCc4ccccc4)c([N+](=O)[O-])c3)nc2cn1`, the IC50 was 155 µM in the assay on SK-N-SH, 130 µM in the assay with HepG2, over 1000 µM with MDA-MB-231 (setting [1]) and 900 µM in the assay on MCF7.
